# *1 amine or outer side, *2 acyl side, *3 side chain or, on linkers, in order; H or OH if unused. Where a SMILES comes first, the peptide text is derived from it. Bridges are numbered along the chain shown (N, C = ends). The star is where a group is joined. X1 = CC(C)C[C@@H](CNC(=O)N1C[C@@H](SCCCCCC[*:1])C[C@H]1C(N)=O)NC(=O)NC[C@H](CC(C)C)N[*:2]; X4 = CC(C)C[C@@H](CNC(=O)N1CCC[C@H]1C(N)=O)NC(=O)NC[C@H](CC(C)C)N*; X2 = CC(C)C[C@@H](CNC(=O)N[C@@H](C)CNC(=O)N1CCC[C@H]1C(N)=O)N*
# Legend:
# [1] = target: p53‐hDM2 interaction (Homo sapiens, UniProt Q00987); experiment: TR-FRET; assay type: binding; conditions: for IC50: IC50±SEM hDM2, 9-point curves in duplicates; for inhibition at 0.1 µM: read-out: Inhibition at 100 nM (%) hDM2
# Chain of p53‐hDM2 interaction (Q00987 whole entry): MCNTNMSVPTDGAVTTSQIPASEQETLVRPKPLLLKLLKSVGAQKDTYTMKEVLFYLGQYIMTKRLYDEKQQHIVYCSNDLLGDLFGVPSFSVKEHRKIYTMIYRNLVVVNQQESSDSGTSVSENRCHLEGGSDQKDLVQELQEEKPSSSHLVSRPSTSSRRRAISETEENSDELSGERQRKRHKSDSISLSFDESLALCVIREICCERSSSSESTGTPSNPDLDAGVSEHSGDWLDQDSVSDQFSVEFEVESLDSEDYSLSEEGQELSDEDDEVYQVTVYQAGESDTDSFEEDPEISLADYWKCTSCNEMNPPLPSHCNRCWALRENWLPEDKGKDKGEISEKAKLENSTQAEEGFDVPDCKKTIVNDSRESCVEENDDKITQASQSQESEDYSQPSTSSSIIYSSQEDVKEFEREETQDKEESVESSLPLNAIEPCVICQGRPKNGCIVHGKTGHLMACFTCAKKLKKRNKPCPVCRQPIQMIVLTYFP
# [2] = target: T1, p53‐hDMX interaction (Homo sapiens, UniProt O15151); experiment: TR-FRET; assay type: binding; conditions: for IC50: IC50±SEM hDMX, 9-point curves in duplicates; for inhibition at 0.1 µM: read-out: Inhibition at 100 nM (%) hDMX
# T1 sequence (O15151 1-490): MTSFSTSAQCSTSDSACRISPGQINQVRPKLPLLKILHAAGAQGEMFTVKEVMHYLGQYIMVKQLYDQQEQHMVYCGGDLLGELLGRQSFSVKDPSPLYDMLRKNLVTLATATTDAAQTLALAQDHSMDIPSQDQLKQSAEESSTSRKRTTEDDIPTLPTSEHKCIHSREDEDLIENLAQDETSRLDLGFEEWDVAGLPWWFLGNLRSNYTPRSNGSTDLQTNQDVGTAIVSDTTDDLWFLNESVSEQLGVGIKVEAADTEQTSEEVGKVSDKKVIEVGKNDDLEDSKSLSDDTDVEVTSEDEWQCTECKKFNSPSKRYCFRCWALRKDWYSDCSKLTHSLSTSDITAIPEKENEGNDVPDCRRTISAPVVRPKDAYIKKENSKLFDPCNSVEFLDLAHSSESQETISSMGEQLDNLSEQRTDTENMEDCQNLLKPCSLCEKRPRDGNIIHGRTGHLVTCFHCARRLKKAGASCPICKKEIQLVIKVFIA
# [3] = test system: p53wt HCT116 cells; experiment: Western blot of p53 protein levels; assay type: cell-based, human; conditions: 6 hours treatment, 0.1 to 40 µM
# Method in brief: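 p53wt HCT116 cells in exponential growth, seeded one day ahead, were exposed to test compound for 6 h without serum, then lysed in RIPA. SDS-PAGE, wet transfer to nitrocellulose, 5% BSA/TBS-T block 1 h RT. Anti-p53 and anti-GAPDH overnight at 4 °C, infrared anti-mouse secondary 1.5 h RT. Positive control was a reference hDM2 inhibitor. Three independent biological replicates.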
# [4] = test system: HCT116 cells; experiment: RT-qPCR of p53 target genes p21 and hDM2; assay type: cell-based, human; conditions: 6 hours treatment, n=3
# [5] = test system: HCT116 cells; experiment: MTS cell viability assay; assay type: cell-based, human; conditions: 3 days of incubation
# Method in brief: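 HCT116 cells (passages 47–50; DMEM, 10% heat-inactivated FCS, 37 °C, 5% CO₂) seeded at 3×10³ cells/well with test compound at various concentrations in serum-free medium for 8 h. Serum (10%) then added for 64 h more. MTS reagent added, absorbance read at 490 nm, % viability taken versus untreated cells. Two independent experiments, three technical replicates each.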
SMILES,IC50 [1] [nM],inhibition at 0.1 µM [1] [%],IC50 [2] [nM],inhibition at 0.1 µM [2] [%],p53 protein levels (western blot) [3],mRNA of target genes p21 and hDM2 (RT-qPCR) [4],viability of p53wt HCT116 cells (in words) [5]
CC(C)C[C@@H](CNC(=O)N[C@@H](C)CNC(=O)N1CCC[C@H]1C(N)=O)NC(=O)[C@H](C)NC(=O)[C@H](Cc1c[nH]c2ccccc12)NC(=O)[C@H](Cc1ccc(O)cc1)NC(=O)[C@H](CCC(=O)O)NC(=O)[C@H](C)NC(=O)[C@H](Cc1ccccc1)NC(=O)[C@H](CO)NC(=O)[C@@H](N)[C@@H](C)O [Compound 3] (H-TSFAEYWA-X2),54 ± 17,43,247 ± 42,19,,,
CC(C)C[C@@H](CNC(=O)N1CCC[C@H]1C(N)=O)NC(=O)NC[C@H](CC(C)C)NC(=O)[C@H](C)NC(=O)[C@H](Cc1c[nH]c2ccccc12)NC(=O)[C@H](Cc1ccc(O)cc1)NC(=O)[C@H](CCC(=O)O)NC(=O)[C@H](C)NC(=O)[C@H](Cc1ccccc1)NC(=O)[C@H](CO)NC(=O)[C@@H](N)[C@@H](C)O [Compound 4] (H-TSFAEYWA-X4),6.13 ± 0.08,99,115 ± 5,46,,,
CC(C)C[C@H]1CNC(=O)N2C[C@H](C[C@H]2C(N)=O)SCCCCCCSC[C@H](NC(=O)[C@H](Cc2ccccc2)NC(=O)[C@H](CO)NC(=O)[C@@H](N)[C@@H](C)O)C(=O)N[C@@H](CCC(=O)O)C(=O)N[C@@H](Cc2ccc(O)cc2)C(=O)N[C@@H](Cc2c[nH]c3ccccc23)C(=O)N[C@@H](C)C(=O)N[C@@H](CC(C)C)CNC(=O)N1 [Compound 8 a] (H-TSFCEYWA; linker 4-C via X1),1.91 ± 0.05,99,75 ± 4,66,,,
CC(=O)N[C@@H](CCCCN)C(=O)N[C@H](C(=O)N[C@@H](Cc1ccccc1)C(=O)N[C@H]1CSCCCCCCS[C@H]2C[C@@H](C(N)=O)N(C2)C(=O)NC[C@H](CC(C)C)NC(=O)NC[C@H](CC(C)C)NC(=O)[C@H](C)NC(=O)[C@H](Cc2c[nH]c3ccccc23)NC(=O)[C@H](Cc2ccc(O)cc2)NC(=O)[C@H](CCC(=O)O)NC1=O)[C@@H](C)O [Compound 10 a] (Ac-KTFCEYWA; linker 4-C via X1),3 ± 0.1,,63 ± 12,,dose‐dependent increase of p53 levels,dose‐dependent induction of mRNA of target genes p21 and hDM2,effective in reducing the viability of p53wt HCT116 cells in a concentration‐dependent manner
